# Screening results as filed in PubChem BioAssay.
# Sampled rows, rich in hits. Any-hit rate of the full collection: about 3.3%.
# LEDGF integ inh – blocks HIV-1 LEDGF/p75-dependent DNA integration. AID 743269. inhibition, % at 3.7 µM. TR-FRET IN-LEDGF/p75 DNA integration, Eu/Cy5. 370,000 compounds, 0.64% hits;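 active means inhibition above the screen-wide mean plus 3 SD, cut at about 13% in these data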;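 further: signal is the Cy5 over europium emission ratio at 671 and 618 nm; 0% = plate median of compound wells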
# SIAE primary – inhibitors of human sialic acid acetylesterase SIAE. inhibition, % at 9.66 µM. 370,000 compounds, 0.69% hits. SIAE FP-Rh probe binding, fluorescence polarization;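 active means inhibition above a cutoff: mean of compounds within the control limits plus 3 SD of those, cut at about 17% in these data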;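 further: 0% = plate median of compound wells and 100% = probe without SIAE protein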
# UHRF1 MBD2 ctr – blocks human UHRF1 binding to methylated DNA; Q96T88; inhibition, % at 4.4 µM; 370,000 compounds, 0.75% hits; AID 687016; UHRF1 binding to methylated oligo, TR-FRET; in the data active means inhibition above about 21%;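 further: UHRF1 SRA domain binding a hemimethylated CpG hairpin DNA probe; 0% = median of test compound wells and 100% = reference inhibitor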
# PRMT1 FP inh – inhibitors of human PRMT1 | recombinant PRMT1, activity-based probe fluorescence polarization | inhibition, % at 2.79 µM | Q99873 | 370,000 compounds, 1.3% hits;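 active means inhibition above about 21% made by adding two undisclosed values, limit read from the data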
# TDP2 absorb – blocks human TDP2 phosphodiesterase activity. O95551. recombinant TDP2, T5PNP hydrolysis, p-nitrophenol absorbance 415 nm. inhibition, % at 12.8 µM. 370,000 compounds, 0.34% hits. AID 720702;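 active means inhibition above the mean of all tested compounds plus 3 SD, set per campaign, cut at about 25% in these data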;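 further: 0% = DMSO with enzyme and 100% = buffer with substrate but no TDP2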
#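 Material: recombinant human TDP2; quantity: TDP2 enzyme at 120 nM final; medium: Tris-HCl pH 7.5 with MgCl2; compound: single concentration, 12.8 µM nominal, with 1% DMSO; incubation: 2 h enzyme incubation at 37 °C; signal: epi absorbance; measure: percent inhibition; benchmarks: high control without enzyme, low control DMSO plus TDP2; repeats: singlicate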
# MBD2 inh – blocks human MBD2 binding to methylated DNA; Q9UBB5; TR-FRET, MBD2 binding to methylated oligonucleotide; inhibition, % at 4.4 µM; 370,000 compounds, 0.31% hits; AID 686964; in the data active means inhibition above about 13%
# Target sequence (Q9UBB5 whole entry, looked up): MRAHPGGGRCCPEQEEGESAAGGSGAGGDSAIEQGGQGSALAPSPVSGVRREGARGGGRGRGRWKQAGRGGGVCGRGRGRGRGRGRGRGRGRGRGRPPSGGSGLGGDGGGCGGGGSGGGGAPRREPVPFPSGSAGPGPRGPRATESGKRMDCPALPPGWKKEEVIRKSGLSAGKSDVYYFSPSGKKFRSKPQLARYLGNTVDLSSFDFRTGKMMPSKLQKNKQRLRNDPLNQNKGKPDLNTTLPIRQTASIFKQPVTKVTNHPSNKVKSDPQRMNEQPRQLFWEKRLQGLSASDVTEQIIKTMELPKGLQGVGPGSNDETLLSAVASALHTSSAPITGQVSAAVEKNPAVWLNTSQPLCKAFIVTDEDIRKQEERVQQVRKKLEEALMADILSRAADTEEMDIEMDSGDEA
# An asterisk follows results filed as active.
SMILES,LEDGF integ inh,SIAE primary,UHRF1 MBD2 ctr,PRMT1 FP inh,TDP2 absorb,MBD2 inh
Cc1ccc(C)c(S(=O)(=O)N2CCN(CC(=O)Nc3sccc3C#N)CC2)c1,2.4,2.1,0.7,-0.3,2.3,-0.4
COc1ccc(C2/C(=C(/O)c3ccc(C)cc3)C(=O)C(=O)N2CC2CCCO2)cc1OC (stereo not given),1.0,4.1,21.8*,-1.5,0.2,5.5
Oc1ccc2ccccc2c1CNc1ccc2ccccc2c1,0.0,8.2,-6.3,24.9*,-2.4,2.6
O=[N+]([O-])c1ccccc1-c1ccc(CN2CCN(c3ccccc3)CC2)o1,4.1,-2.6,-0.2,23.2*,-23.0,-2.2
COc1cc(CNc2ccc(N3CCOCC3)cc2)cc(Br)c1OC,13.2,12.4,7.4,6.0,-8.3,-1.7
CCn1cc(S(=O)(=O)Nc2ccc(C)c(Cl)c2)cn1,-0.6,-0.7,0.0,-1.6,10.5,3.0
CC1CCC2(CC1)CCC2NCc1ccc(Cl)cc1 (stereo not given),-2.8,3.9,-1.4,-1.3,-7.1,-1.8
Cc1cc2nc3c(=O)n(CCc4ccccc4)c(=O)[nH]c3nc2cc1N,3.7,10.2,-33.1,109.4*,0.7,-13.1
O=C(c1ccc(Br)cc1)N1CCN(Cc2ccccc2)CC1,-1.1,-4.7,-0.3,3.7,4.2,2.0
O=C(O)/C=C/C(=O)Nc1ccc(C(=O)c2ccccc2)cc1,1.2,0.2,0.5,2.9,5.7,0.7
CC1=C(C#N)C(c2ccc3ncccc3c2)C(C#N)=C(C)N1,-0.1,0.2,28.4*,7.5,-4.9,7.6
CCCNC(=O)c1cc2c(c(-c3cccc(-c4cc5ccccc5o4)c3)n1)[C@@H](CCO)N(C(=O)NC(C)C)C2,-4.4,-12.3,27.7*,0.7,-9.0,-5.3
CCOC(=O)c1ccc(-n2[nH]c(-c3ccccc3)cc2=O)cc1,6.4,8.4,12.9,0.3,35.1*,1.4
O=C(CN1C(=O)c2ccccc2C1=O)Nc1ccccc1F,4.5,-2.5,6.3,2.4,0.6,6.0
COc1ccc(-c2ccc(SCC(=O)Nc3nccs3)nn2)cc1OC,3.7,11.2,21.1*,0.5,-4.8,3.7
O=C1NC(=S)S/C1=C\c1cc2ccccc2nc1N1CCCCC1,1.9,0.0,78.4*,-0.3,8.2,3.6
Cc1ccc(-n2ncc3c2CC(C)(C)CC3NC(=O)CCn2cncn2)cc1 (stereo not given),1.7,-2.5,-2.1,1.5,11.1,0.0
O=C(Nc1ccc(-c2nc3ncccc3o2)cc1)c1ccc([N+](=O)[O-])o1,4.9,2.7,40.0*,-2.3,12.0,-2.1
COC(=O)C12C=C3CC(C4CC4)=C3C(=O)N1Cc1[nH]c3ccccc3c1C2 (stereo not given),5.0,-1.1,-5.7,10.5,-6.2,-2.1
O=C(Nc1ccc(Cl)cc1)c1ccc2c(=O)n3c(nc2c1)CCCCC3,-2.6,-12.2,1.3,5.0,-7.4,-0.9
O=C(NC(=Nc1nc2ccccc2o1)NC(=O)c1ccccc1)c1ccccc1,-1.6,5.5,1.6,-0.5,-3.2,0.1
COc1ccc(-c2nnc(SCC(=O)Nc3cccc4ccccc34)n2Cc2ccco2)cc1,0.1,2.6,1.7,4.9,-0.3,-1.9
C=CCOC(=O)C(CO)NC(=O)CCCC(=O)O (stereo not given),1.1,0.3,-0.3,-3.5,0.4,-2.1
CCOc1ccc(S(=O)(=O)N(CC(=O)N/N=C/c2ccc(-c3ccc([N+](=O)[O-])cc3)o2)c2ccccc2)cc1,5.7,9.4,28.0*,8.8,-15.1,11.7
COCCCN1C(=O)[C@H](CC(=O)NCCCN2CCCC2=O)[C@]2(C(=O)OC)CCCCC=C12,5.2,-13.9,-1.8,-5.1,-4.6,-5.7
SMILES,LEDGF integ inh,SIAE primary,UHRF1 MBD2 ctr,PRMT1 FP inh,TDP2 absorb,MBD2 inh
CCOc1ccc(-n2c(SCC(=O)Nc3cccc4ccccc34)nnc2-c2ccccc2)cc1,-4.0,8.3,-0.7,2.2,2.0,0.3
Cc1cc(NC(=O)Nc2cccc(F)c2)n(-c2ccccc2)n1,-2.0,-1.4,4.7,3.7,-3.8,5.6
COCCN1C(=O)C2=C(C1=O)C1N(C)c3ccccc3[C@@]13C[C@@H](CO)N(C(C)=O)C3=N2 (stereo not given in full),1.3,2.2,5.1,1.2,8.7,2.8
CC(/C=N/NC(=O)CSc1nnc(SCc2ccc(C)cc2)s1)=C\c1ccco1,5.2,-4.9,-4.5,1.4,0.9,-4.1
CC(C)n1c(SCCCc2ccccc2)nc2c1c(=O)[nH]c(=O)n2C,2.7,0.8,2.2,22.2*,-9.0,2.0
Cc1cc(NS(=O)(=O)c2ccc(NC(=O)/C=C/c3ccccc3)cc2)nc(C)n1,-3.4,-3.1,-1.9,-2.7,-1.1,-0.5
CSc1nnc(CNS(=O)(=O)c2ccc(Cl)cc2)n1C,-1.0,10.3,26.3*,-0.6,-2.8,-2.8
Cc1cccc(C)c1-n1nnnc1C1(C)CCC(=O)N1c1ccc(N2CCOCC2)cc1 (stereo not given),3.6,6.7,22.6*,2.6,11.4,12.2
C#CCN(C1CC1)S(=O)(=O)c1ccccc1Br,3.2,-7.2,-0.1,-4.1,6.1,2.6
CCCC(=O)N/C(N)=N/c1nc(C)c2ccccc2n1,-3.4,-2.2,34.4*,4.1,-12.5,-0.6
COC(=O)c1cc(-c2cnc(OC)nc2OC)c(=O)n2c1CCC2,-2.0,-0.1,5.3,4.5,2.6,1.2
CCOc1ccc(Br)cc1S(=O)(=O)Nc1cccc(S(=O)(=O)N(C)c2ccccc2)c1,1.0,-25.3,22.9*,1.7,2.3,-3.8
CCc1ccccc1NC(=O)c1cccc(NC(=O)/C=C/c2ccco2)c1,4.6,-14.7,-2.8,18.2,-6.8,-1.5
O=C(OCC#CCSc1nnc(-c2cccc3ccccc23)o1)c1cccc(F)c1,3.3,-3.8,-0.4,-1.4,2.2,-0.7
CN(C)S(=O)(=O)c1ccc(Cl)c(C(=O)Nc2nc3ccccc3[nH]2)c1,-1.9,-2.5,39.0*,0.3,2.5,2.0
COC(=O)CSc1nnc(-c2ccoc2C)n1-c1ccc(C)cc1,2.5,-2.7,21.9*,4.7,-10.9,13.0
O=C(CC1C(=O)NCCN1C/C=C/c1ccccc1)NCCc1ccncc1 (stereo not given),-0.1,9.8,23.3*,1.5,-1.2,9.5
Cc1ccc(O)c(-c2[nH]ncc2C(=O)c2ccc(Cl)cc2)c1,-0.1,8.7,0.0,-2.4,0.3,-2.1
CCOC(=O)Cn1cc(CN2C(C(=O)OC)CN(Cc3ccc(OC)cc3)CCS2(=O)=O)nn1 (stereo not given),1.9,7.0,80.4*,-5.9,8.3,5.7
